Assay results: ChEMBL document CHEMBL4622973, “Discovery of Potent Small-Molecule SIRT6 Activators: Structure-Activity Relationship and Anti-Pancreatic Ductal Adenocarcinoma Activity” (J Med Chem, 2020)
Active and inactive are the calls of the source. No cut-off for these calls is given here.

Columns and labels:
[1] = molecular target: T1, NAD-dependent protein deacylase sirtuin-6 (Homo sapiens, UniProt Q8N6T7); assay: Activation of N-terminal his-tagged human SIRT6 expressed in Escherichia coli M15 [pREP4] assessed as increase in deacetylation activity incubated for 2 hrs using Ac-RYQK(Ac)-AMC substrate by FDL assay relative to control
T1 sequence (Q8N6T7 whole entry): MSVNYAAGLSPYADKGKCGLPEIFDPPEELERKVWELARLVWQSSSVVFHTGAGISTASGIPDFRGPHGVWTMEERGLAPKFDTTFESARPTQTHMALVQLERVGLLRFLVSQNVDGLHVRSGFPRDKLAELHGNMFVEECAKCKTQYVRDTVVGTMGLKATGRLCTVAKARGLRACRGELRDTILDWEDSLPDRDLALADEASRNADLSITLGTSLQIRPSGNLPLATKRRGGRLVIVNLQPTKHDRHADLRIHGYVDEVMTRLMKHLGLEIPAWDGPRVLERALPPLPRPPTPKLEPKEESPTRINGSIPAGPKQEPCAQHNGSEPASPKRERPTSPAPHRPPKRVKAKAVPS

[2] = molecular target: T1, NAD-dependent protein deacylase sirtuin-6; assay: Binding affinity to N-terminal his-tagged human SIRT6 expressed in Escherichia coli M15 [pREP4] assessed as change in melting temperature at 20 uM by SYPRO orange dye based DSF assay
[3] = molecular target: T1, NAD-dependent protein deacylase sirtuin-6; assay: Binding affinity to N-terminal his-tagged human SIRT6 expressed in Escherichia coli M15 [pREP4] by SPR assay
BXPC-3 [4] = assay: Antiproliferative activity against human BxPC3 cells assessed as reduction in cell viability incubated for 72 hrs by MTT assay; type: functional, cell-based
In short: (§1)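 PDAC cells grown in DMEM or RPMI1640 with 10% FBS and penicillin/streptomycin at 37 °C, 5% CO2. Plated in triplicate, then treated with a concentration series for 72 h. Viability read by MTT. IC50 calculated from dose-response curves.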

ASPC1 = assay: Antiproliferative activity against human AsPC1 cells assessed as reduction in cell viability incubated for 72 hrs by MTT assay; type: functional, cell-based; in short: as §1
BXPC-3 [5] = assay: Antiproliferative activity against human BxPC3 cells at 3.3 to 10 uM incubated for 24 hrs by EdU incorporation assay; type: functional, cell-based
In short: (§2)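 Cells seeded per well at 8000 (BXPC-3) or 4600 (PANC-1), then treated with a concentration series for 24 h. EdU incorporation detected with an EdU-Apollo kit, with Hoechst counterstain. EdU-positive cells counted by high-content imaging across 10 fields.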

PANC-1 [6] = assay: Antiproliferative activity against human PANC1 cells at 3.3 to 10 uM incubated for 24 hrs by EdU incorporation assay; type: functional, cell-based; in short: as §2
PANC-1 [7] = assay: Induction of cell cycle arrest in human PANC1 cells assessed as increase in accumulation at G2 phase incubated for 48 hrs by propidium iodide staining based flow cytometry; type: functional
In short: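 PANC-1 and BXPC-3 cells in 6-well plates treated with a concentration series for 48 h. Stained with 50 µg/mL propidium iodide for 30 min in the dark. DNA content analysed by flow cytometry for cell-cycle phase distribution.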

BXPC-3 [8] = assay: Induction of apoptosis in human BxPC3 cells incubated for 48 hrs by propidium iodide and Annexin V-FITC staining based flow cytometry; type: functional, cell-based
In short: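 PANC-1 and BXPC-3 cells seeded in 6-well plates and treated with a concentration series for 48 h. Stained with Annexin V-FITC and propidium iodide for 10 min in the dark. Annexin V+ populations measured by flow cytometry.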

MIA PaCa-2 = assay: Inhibition of cell migration of human MIAPaCa2 cells at 10 umol/L incubated for 24 hrs by inverted microscopy relative to control; type: functional; settings: MIA PaCa-2, 24 h
In short: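 PDAC cells are grown to a confluent monolayer at 37 °C in 5% CO2. The monolayer is scratched with a 200 μL pipette tip to make a gap of constant width, then washed with PBS. Cells are exposed to a range of compound concentrations. They are imaged by inverted microscope after 24 h. Migrated cells are counted by hand, and inhibition is expressed relative to untreated wells (100%).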

[9] = molecular target: T1, NAD-dependent protein deacylase sirtuin-6; assay: Binding affinity to SIRT6 in human PANC1 cells assessed as protection of SIRT6 protein from temperature-dependent degradation at 25 uM incubated for 72 hrs by CETSA; type: cell-based; settings: PANC-1
In short: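 Cells treated with compound (25 μM) or DMSO for 72 h, washed, resuspended in PBS with protease inhibitor cocktail, split into aliquots heated 3 min at a temperature gradient. Lysed by three freeze–thaw cycles, centrifuged at 4 °C for 15 min; soluble SIRT6 in supernatant detected by western blot. Triplicate.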

[10] = molecular target: T1, NAD-dependent protein deacylase sirtuin-6; assay: […] in human PANC1 cells assessed as reduction in H3K18ac levels incubated for 72 hrs by Western blot analysis; type: cell-based; settings: PANC-1
In short: (§3)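 Cells incubated 72 h with various compound concentrations; whole-cell RIPA lysates with protease inhibitors, BCA-normalised, separated on 12% SDS-PAGE, transferred to PVDF, blocked in 5% milk or BSA. Probed 10 h at 4 °C with antibodies to SIRT6, acetyl-H3K9/K18/K56, total H3, Lin28b, Myc, IGF2BP3, β-actin; HRP secondary, chemiluminescent detection.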

[11] = molecular target: T1, NAD-dependent protein deacylase sirtuin-6; assay: […] in human BxPC3 cells assessed as reduction in H3K18ac levels incubated for 72 hrs by Western blot analysis; type: cell-based; settings: BXPC-3; in short: as §3
[12] = molecular target: T1, NAD-dependent protein deacylase sirtuin-6; assay: […] in human BxPC3 cells assessed as reduction in IGF2BP3 expression levels at 25 uM incubated for 72 hrs by Western blot analysis; type: cell-based; settings: BXPC-3; in short: as §3
[13] = Half life in Sprague-Dawley rat at 10 mg/kg, po after 0.083 to 24 hrs by LC-MS/MS analysis; type: ADME, organism-based; settings: in vivo
In short: (§4)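 Male Sprague-Dawley rats, 6-8 weeks old. Dosing solution of 10 (PO) or 2 (IV) mg/mL in 5% DMSO, 10% Solutol and 85% saline, pH 7. Blood taken by cardiac puncture at 0.083–24 h (PO) or 0.25–24 h (IV). Plasma levels measured by LC-MS/MS. Values are mean ± SD, n = 3.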

[14] = Cmax in Sprague-Dawley rat at 10 mg/kg, po after 0.083 to 24 hrs by LC-MS/MS analysis; type: ADME, organism-based; set-up: dose 10 mg/kg, route oral; settings: in vivo; in short: as §4
[15] = Cmax in Sprague-Dawley rat at 2 mg/kg, iv after 0.25 to 24 hrs by LC-MS/MS analysis; type: ADME, organism-based; set-up: dose 2 mg/kg, route intravenous; settings: in vivo; in short: as §4
[16] = AUC (0 to infinity) in Sprague-Dawley rat at 2 mg/kg, iv after 0.25 to 24 hrs by LC-MS/MS analysis; type: ADME, organism-based; set-up: dose 2 mg/kg, route intravenous, time infinity; settings: in vivo; in short: as §4
[17] = molecular target: NAD-dependent protein deacylase sirtuin-5, mitochondrial (Homo sapiens, UniProt Q9NXA8); assay: Inhibition of SIRT5 (unknown origin) by FDL assay
Sequence of NAD-dependent protein deacylase sirtuin-5, mitochondrial (Q9NXA8 whole entry): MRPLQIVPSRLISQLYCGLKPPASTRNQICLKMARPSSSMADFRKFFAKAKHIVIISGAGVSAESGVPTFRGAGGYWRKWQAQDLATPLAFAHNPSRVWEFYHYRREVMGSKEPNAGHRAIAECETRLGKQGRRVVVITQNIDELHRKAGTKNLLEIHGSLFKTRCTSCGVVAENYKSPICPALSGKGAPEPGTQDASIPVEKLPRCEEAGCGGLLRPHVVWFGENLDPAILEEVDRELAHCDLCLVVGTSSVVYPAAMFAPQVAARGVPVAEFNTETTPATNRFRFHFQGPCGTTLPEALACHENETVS
In short: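 SIRT3 and SIRT5 tested by an outsourced FDL fluorogenic deacetylase assay, each from a different contract provider. The IC50 was determined for each enzyme, with concentrations going up to 200 μM.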

Histone deacetylase 2 = Histone deacetylase 2 (Homo sapiens, UniProt Q92769); assay: Inhibition of HDAC2 (unknown origin) by FDL assay
Sequence of Histone deacetylase 2 (Q92769 whole entry): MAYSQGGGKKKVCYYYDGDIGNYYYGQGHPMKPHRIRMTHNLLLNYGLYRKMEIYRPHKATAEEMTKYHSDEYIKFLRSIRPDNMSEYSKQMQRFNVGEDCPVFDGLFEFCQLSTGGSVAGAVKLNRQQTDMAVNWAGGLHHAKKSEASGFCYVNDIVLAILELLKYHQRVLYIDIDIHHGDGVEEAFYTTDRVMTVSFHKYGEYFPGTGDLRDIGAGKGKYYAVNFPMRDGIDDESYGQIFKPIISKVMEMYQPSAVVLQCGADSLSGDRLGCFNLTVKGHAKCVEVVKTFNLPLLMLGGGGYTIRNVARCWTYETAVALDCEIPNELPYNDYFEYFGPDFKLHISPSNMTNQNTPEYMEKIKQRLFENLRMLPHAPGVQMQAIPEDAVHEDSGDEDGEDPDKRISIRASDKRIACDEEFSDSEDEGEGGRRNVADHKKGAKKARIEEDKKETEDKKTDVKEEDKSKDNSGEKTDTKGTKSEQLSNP
In short: (§5)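 Selectivity testing by FDL assay at concentrations up to 200 µM. SIRT1-2 assays run by an outside contract provider. Values reported as IC50.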

Histone deacetylase 5 = Histone deacetylase 5 (Homo sapiens, UniProt Q9UQL6); assay: Inhibition of HDAC5 (unknown origin) by FDL assay; in short: as §5
Sequence of Histone deacetylase 5 (Q9UQL6 whole entry): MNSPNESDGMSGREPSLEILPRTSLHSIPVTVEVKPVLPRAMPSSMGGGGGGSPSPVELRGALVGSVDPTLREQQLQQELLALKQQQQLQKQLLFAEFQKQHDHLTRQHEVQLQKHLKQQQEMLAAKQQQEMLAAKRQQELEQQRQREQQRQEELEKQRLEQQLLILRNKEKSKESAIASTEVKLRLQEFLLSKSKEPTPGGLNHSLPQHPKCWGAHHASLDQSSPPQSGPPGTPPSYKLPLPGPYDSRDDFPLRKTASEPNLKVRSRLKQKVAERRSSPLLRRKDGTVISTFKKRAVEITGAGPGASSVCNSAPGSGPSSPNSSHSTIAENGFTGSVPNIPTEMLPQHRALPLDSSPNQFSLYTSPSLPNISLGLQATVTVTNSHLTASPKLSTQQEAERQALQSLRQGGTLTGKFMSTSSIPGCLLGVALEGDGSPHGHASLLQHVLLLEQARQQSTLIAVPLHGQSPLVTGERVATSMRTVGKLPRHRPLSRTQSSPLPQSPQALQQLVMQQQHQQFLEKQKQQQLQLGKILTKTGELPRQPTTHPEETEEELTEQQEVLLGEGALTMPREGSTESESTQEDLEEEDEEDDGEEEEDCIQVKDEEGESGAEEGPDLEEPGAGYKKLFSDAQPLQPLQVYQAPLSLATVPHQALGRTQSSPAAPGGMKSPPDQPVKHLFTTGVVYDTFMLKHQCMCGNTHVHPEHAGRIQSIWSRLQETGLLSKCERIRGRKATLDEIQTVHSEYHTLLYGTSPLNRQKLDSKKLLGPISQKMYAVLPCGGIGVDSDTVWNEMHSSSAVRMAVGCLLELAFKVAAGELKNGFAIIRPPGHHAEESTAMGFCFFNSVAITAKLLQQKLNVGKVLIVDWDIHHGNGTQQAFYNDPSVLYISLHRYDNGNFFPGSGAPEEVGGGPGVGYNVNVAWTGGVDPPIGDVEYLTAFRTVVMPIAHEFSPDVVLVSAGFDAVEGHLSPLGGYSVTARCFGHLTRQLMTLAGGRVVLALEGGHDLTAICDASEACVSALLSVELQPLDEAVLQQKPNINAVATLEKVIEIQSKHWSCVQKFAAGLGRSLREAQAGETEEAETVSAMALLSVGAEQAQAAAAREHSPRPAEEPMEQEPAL

Histone deacetylase 7 = Histone deacetylase 7 (Homo sapiens, UniProt Q8WUI4); assay: Inhibition of HDAC7 (unknown origin) by FDL assay; in short: as §5
Sequence of Histone deacetylase 7 (Q8WUI4 whole entry): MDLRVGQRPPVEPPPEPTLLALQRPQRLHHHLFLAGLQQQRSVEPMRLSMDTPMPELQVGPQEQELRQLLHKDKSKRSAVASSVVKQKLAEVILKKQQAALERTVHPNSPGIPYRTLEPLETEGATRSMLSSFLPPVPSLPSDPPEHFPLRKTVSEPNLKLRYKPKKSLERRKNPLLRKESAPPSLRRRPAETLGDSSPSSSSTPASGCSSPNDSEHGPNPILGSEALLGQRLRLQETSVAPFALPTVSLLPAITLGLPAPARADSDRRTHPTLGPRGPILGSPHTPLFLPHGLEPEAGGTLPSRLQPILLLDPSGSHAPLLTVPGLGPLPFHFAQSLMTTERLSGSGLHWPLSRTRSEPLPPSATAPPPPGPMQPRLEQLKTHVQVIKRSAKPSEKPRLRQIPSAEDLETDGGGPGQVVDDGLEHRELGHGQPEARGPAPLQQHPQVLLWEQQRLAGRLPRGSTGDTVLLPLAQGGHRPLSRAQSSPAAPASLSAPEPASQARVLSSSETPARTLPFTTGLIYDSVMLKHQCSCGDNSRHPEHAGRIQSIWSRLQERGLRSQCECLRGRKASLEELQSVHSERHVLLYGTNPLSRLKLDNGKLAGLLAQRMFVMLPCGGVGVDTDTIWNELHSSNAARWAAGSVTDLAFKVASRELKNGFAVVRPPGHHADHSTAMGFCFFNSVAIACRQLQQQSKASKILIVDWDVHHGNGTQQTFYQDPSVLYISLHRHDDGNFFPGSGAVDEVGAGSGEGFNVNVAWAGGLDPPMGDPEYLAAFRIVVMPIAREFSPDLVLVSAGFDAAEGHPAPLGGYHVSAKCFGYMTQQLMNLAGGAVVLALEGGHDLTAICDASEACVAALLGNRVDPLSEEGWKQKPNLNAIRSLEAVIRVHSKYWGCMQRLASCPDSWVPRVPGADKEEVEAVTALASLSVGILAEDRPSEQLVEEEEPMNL

Histone deacetylase 8 = Histone deacetylase 8 (Homo sapiens, UniProt Q9BY41); assay: Inhibition of HDAC8 (unknown origin) by FDL assay; in short: as §5
Sequence of Histone deacetylase 8 (Q9BY41 whole entry): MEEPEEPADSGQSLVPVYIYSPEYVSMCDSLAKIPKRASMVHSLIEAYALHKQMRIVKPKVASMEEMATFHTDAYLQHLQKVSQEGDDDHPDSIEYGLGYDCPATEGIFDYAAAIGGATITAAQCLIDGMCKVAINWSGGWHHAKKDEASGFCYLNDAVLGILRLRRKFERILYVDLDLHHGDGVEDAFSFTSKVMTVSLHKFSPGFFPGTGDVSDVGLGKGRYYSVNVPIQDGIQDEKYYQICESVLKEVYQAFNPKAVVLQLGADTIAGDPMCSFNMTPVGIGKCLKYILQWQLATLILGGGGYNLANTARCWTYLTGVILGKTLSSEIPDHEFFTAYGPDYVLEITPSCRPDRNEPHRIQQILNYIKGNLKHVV

[18] = molecular target: Polyamine deacetylase HDAC10 (Homo sapiens, UniProt Q969S8); assay: Inhibition of HDAC10 (unknown origin) by FDL assay; in short: as §5
Sequence of Polyamine deacetylase HDAC10 (Q969S8 whole entry): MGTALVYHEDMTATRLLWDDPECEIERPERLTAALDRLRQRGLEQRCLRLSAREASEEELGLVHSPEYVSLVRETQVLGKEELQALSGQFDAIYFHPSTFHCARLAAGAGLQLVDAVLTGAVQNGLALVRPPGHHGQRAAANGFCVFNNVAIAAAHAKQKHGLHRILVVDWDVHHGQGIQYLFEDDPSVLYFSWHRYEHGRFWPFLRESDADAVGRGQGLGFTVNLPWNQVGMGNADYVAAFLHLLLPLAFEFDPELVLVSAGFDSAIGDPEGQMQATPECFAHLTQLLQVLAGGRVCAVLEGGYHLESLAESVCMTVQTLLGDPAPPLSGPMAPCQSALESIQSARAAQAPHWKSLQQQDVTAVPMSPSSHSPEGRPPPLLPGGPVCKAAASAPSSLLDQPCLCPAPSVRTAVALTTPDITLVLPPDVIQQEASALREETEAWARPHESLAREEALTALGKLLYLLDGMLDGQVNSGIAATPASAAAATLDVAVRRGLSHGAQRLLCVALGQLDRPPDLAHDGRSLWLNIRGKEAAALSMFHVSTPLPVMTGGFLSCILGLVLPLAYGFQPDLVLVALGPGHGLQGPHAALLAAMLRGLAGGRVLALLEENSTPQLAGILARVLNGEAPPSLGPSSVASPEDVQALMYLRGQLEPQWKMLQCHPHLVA

EC1.5 [1]: 0.58 µM
EC50 [1]: 5.35 µM
ΔTm [2]: 1.01 °C
Kd [3]: 5.52 µM
IC50 (BXPC-3 [4]; BXPC-3, 72 h): 8.27 µM
IC50 (ASPC1; ASPC1, 72 h): 9.66 µM
Activity [9]: Active
inhibition [10]: Dose-dependent effect
inhibition [11]: Dose-dependent effect
inhibition [12]: Active
half-life [13]: 7.52 h
Cmax [14]: 0.0985 µg/mL
Cmax [15]: 5.12 µg/mL
AUC [16]: 3381.49 ng·mL·h
IC50 [17]: > 200 µM
IC50 (Histone deacetylase 2): > 200 µM
IC50 (Histone deacetylase 5): > 200 µM
IC50 (Histone deacetylase 7): > 200 µM
IC50 (Histone deacetylase 8): > 200 µM
IC50 [18]: > 200 µM
SMILES: O=C(NC(c1ccccc1)c1ccccc1)c1cc(-c2cc3ccccc3o2)nc2ccccc12
Activity (BXPC-3 [4]): Dose-dependent effect
Activity (ASPC1): Dose-dependent effect
Activity (BXPC-3 [5]): Active
Activity (PANC-1 [6]): Active
Activity (PANC-1 [7]): Dose-dependent effect
Activity (BXPC-3 [8]): Dose-dependent effect
inhibition at 10 µM (MIA PaCa-2): 57.2%
